Source: PubChem BioAssay (several laboratories)
Hits are enriched below; roughly 1.7% of the tested compounds scored in any of these assays.
Neddylation inh: inhibitors of cullin neddylation, primary screen, biochemical, TR-FRET, uHTS, NAE and Ubc12. 360,000 compounds, 0.58% hits. inhibition, % at 25 µM. AID 651699, 2012; in the data active = inhibition above about 36%
Target sequence (P61081 whole entry, looked up): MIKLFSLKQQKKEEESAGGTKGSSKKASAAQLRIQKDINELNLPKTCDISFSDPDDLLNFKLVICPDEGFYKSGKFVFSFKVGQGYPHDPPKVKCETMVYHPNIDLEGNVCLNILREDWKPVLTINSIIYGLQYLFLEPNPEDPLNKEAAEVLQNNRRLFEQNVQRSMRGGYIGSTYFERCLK
Target sequence (Q13564 whole entry, looked up): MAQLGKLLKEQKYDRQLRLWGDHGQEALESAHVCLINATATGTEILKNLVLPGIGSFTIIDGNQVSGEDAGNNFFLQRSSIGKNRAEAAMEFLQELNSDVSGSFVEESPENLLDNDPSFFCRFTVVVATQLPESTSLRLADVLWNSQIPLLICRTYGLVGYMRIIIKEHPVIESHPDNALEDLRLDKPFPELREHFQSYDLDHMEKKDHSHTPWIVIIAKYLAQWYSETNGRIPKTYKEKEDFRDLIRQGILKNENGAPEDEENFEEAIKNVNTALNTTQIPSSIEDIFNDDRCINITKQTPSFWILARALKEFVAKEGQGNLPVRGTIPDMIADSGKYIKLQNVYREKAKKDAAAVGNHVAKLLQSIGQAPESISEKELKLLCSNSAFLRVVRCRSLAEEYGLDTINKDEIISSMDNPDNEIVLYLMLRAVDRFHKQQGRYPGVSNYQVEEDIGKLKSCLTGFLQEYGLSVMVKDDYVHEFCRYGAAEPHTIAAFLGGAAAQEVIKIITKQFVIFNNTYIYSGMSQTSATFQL
DSG3 Ab inh: inhibitors of pemphigus antibody binding to DSG3, primary screen, biochemical, bead-based, flow cytometry, scFv-GFP. Desmoglein-3 (Homo sapiens), P32926. DSG3-coupled beads, scFv-anti-DSG3-GFP binding; stronger effect = lower value. binding (percent of control), % at 10 µM. 310,000 compounds, 0.48% hits;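 active = binding more than 3 SD below its plate's average and above zero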
Efflux pump inh: inhibitors of Candida efflux pumps in yeast, primary screen, S. cerevisiae, Nile Red, multiplex. AID 485275, 2010. S. cerevisiae Candida pump triplex. inhibition, % at 10 µM. 330,000 compounds, 0.44% hits;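 active = plate passing quality check with inhibition over a set limit, or well fluorescence over plate mean plus 4 SD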;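 also: Nile Red retained in pooled yeast measured as flow cytometry median fluorescence; 0% = buffer negative control and 100% = Enniatin B positive control; higher means more Nile Red kept so more efflux inhibition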
Arr AP2 block: inhibitors of beta-arrestin/AP2 binding, primary screen, biochemical, GPCR trafficking, flow cytometry. beta-arrestin 1 C-terminal peptide binding to AP2 beta2-adaptin appendage (human). AID 504490, 2011. 340,000 compounds, 0.31% hits. inhibition, % at 10 µM. FITC-arrestin peptide / GST-AP2 beads; AP2 beta2 appendage carries R879A mutation;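 active = inhibition above a set limit, near 3 SD of compounds lacking own fluorescence, cut at about 54% in these data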;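 also: plate controls were DMSO wells for no effect and 5 µM unlabelled arrestin peptide for full effect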
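System: GST-AP2 R879A glutathione beads; medium: PBS, Tween 20 0.05%, BSA 0.1%; reagent: fluorescein-tagged arrestin peptide at 50 nM final; schedule: pre-incubation 12 min, peptide binding 1 h, room temperature; detection: flow cytometry, FL1 (488/535 nm); read-out: inhibition as reduced fluorescein signal on beads, percent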
Neddyl inh conf: blockade of NEDD8 conjugation to cullin – biochemical, TR-FRET, single concentration, confirmation. AID 652217, 2013. TR-FRET cullin neddylation biochemical assay. calls only at 25 µM. 1,800 compounds, 13% hits. shares compounds with Neddylation inh; in the data active = inhibition above about 40%;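 also: neddylation substrate is the cullin 1 ring ligase complex with SKP2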
The depositor's hits bear a star; i = inactive; x = not tested or not shown; + = active, no number.

SMILES	Neddylation inh	DSG3 Ab inh	Efflux pump inh	Arr AP2 block	Neddyl inh conf
CCC1Nc2ncnc(N3CCN(c4ccccc4)CC3)c2N(Cc2ccc(Br)cc2)C1=O (centres undefined)	-18	99	0	6	x
CCN(CCC#N)c1ccc(/C=N/Nc2nc(C)cc(=O)[nH]2)c(C)c1	41*	90	0	-1	i
CCOC(=O)c1c(C)[nH]c(C(=O)Nc2cc(OCC)c(N3CCOCC3)cc2OCC)c1C	45*	110	0	3	i
O=C(O)CN(c1ccccn1)S(=O)(=O)c1ccccc1	42*	96	0	-2	i
CCOc1ccc(N/C=C/C(=O)c2ccc(OC)c(OC)c2)cc1	41*	118	0	24	i
CCCn1c(C)cc(/C=C(\C#N)C(=O)OCC(=O)Nc2cccc(OC)c2)c1C	27	99	1	7	x
O=C(N/N=C\c1ccc(-c2ccc([N+](=O)[O-])cc2)o1)C1COc2ccccc2O1 (centres undefined)	-1	92	0	-2	x
COc1ccc(NC(=O)CCCc2ccccc2)cc1OC	8	125	0	-5	x
CC1(C)C(/C=C/C=C/C=C/C=C2\N(CCCCS(=O)(=O)O)c3ccc4ccccc4c3C2(C)C)=[N+](CCCCS(=O)(=O)[O-])c2ccc3ccccc3c21	27	33*	0	42	x
CCOC(=O)N1CCN(C(=O)COC(=O)C2CCN(S(=O)(=O)c3c(C)c(C)cc(C)c3C)CC2)CC1	3	96	0	-1	x
CCCc1cc(-n2ccnc2C)n2c(nc3ccccc32)c1C#N	38*	100	0	1	i
CC1(C)Cc2c(C#N)c(NCc3ccco3)nc(-c3ccco3)c2CO1	31	100	0	-18	x
CCOC(=O)N1CCN(S(=O)(=O)c2ccc3c4c(cccc24)C(=O)N3)CC1	52*	x	0	8	+
NNC(=O)Cn1nc(-c2ccccc2)c2ccccc2c1=O	3	105	0	3	x
COc1cc(C2Nc3cccc4cccc(c34)N2)ccc1OC(C)=O	-5	81	0	51	x
CCOC(=O)C1=C(COC(=O)c2c(OC)cccc2OC)NC(=O)NC1C (centres undefined)	10	106	0	-2	x
N#C/C(C(=O)Nc1ccc(Cl)cc1)=C(/S)Nc1ccccc1	14	74*	1	-41	x
O=C(Cc1ccc(Cl)cc1)NNC(=S)NC(=O)c1cccs1	53*	106	0	-23	i
CCOC(=O)c1[nH]c2ccc(F)cc2c1NC(=O)CN1CCN(C/C=C/c2ccccc2)CC1	42*	105	0	1	i
O=C(CSc1nnc(-c2ccncc2)n1Cc1ccco1)Nc1cccc(O)c1	-5	100	0	5	x
C/C(=N/OC(=O)c1ccccc1)c1oc(C)nc1C	0	x	0	3	x
O=C(O)c1cc(N2CCCCC2)nc2ccccc12	42*	x	x	x	+
COc1cc(/C=C2\SC(=S)N(c3cccnc3)C2=O)ccc1O	-24	68*	0	44	x
COc1ccc2oc(C(=O)NC(C)(C)C)c(C)c2c1	44*	97	0	7	i
CCCn1cnc2c(c1=O)c1nc3ccccc3nc1n2CCc1ccccc1	44*	107	0	2	i
SMILES	Neddylation inh	DSG3 Ab inh	Efflux pump inh	Arr AP2 block	Neddyl inh conf
COc1cccc2cc(CC(=O)c3ccc(C)cc3C)c(=O)oc12	0	85	0	-3	x
COc1cc(NC(=O)c2cccnc2)c(Cl)cc1NC(=O)c1ccccc1	41*	100	0	-13	i
C=CCOc1ccccc1CNc1ccc2[nH]c(=O)[nH]c2c1	48*	102	0	17	i
NNC(=O)C1c2ccccc2Oc2ccccc21	-1	93	0	38	x
CC1Cc2cc(S(=O)(=O)NCc3ccccc3)ccc2N1C(=O)C1CC1 (centres undefined)	0	109	0	-30	x
CCN1CCN(C(=O)c2cn(CCOC)c(=O)c3c2c2ccccc2n3C)CC1	49*	x	0	18	i
C=CCn1c(O)c2ccc(C(=O)N=NC(=O)c3ccc(F)cc3)cc2c1O	-7	93	0	5	x
NS(=O)(=O)c1ccc(N=Nc2c(O)ccc3ccccc23)cc1	-25	71*	0	-11	x
CCOc1ccc2[nH]c(=O)c(CN(CCO)Cc3nnnn3CCc3ccccc3)cc2c1	46*	95	0	11	i
COc1ccc(C(=O)N/N=C/c2sc(N3CCOCC3)nc2-c2ccccc2)cc1OC	45*	102	0	-11	i
CCOC(=O)c1oc2cc(O)cc(C)c2c1C	41*	96	x	5	+
CCN(CC)CCCNC(=O)c1cc2c(-c3cccc(OC)c3)nn(C)c2s1	x	91	0	-10	x
c1cncc(CNc2ncnc3ccc(-c4ccc5c(c4)OCO5)cc23)c1	28*	102	-1	9	i
Cc1ccc(-c2cc(-c3ccco3)c(C#N)c(=O)[nH]2)cc1	96*	x	0	27	i
COc1ccc(NC(=O)CSc2cccc3cccnc23)c(OC)c1	-14	108	0	7	x
CCCCn1nc(C(=O)Nc2ccc(-n3cnnn3)cc2)c2ccccc2c1=O	45*	89	0	2	i
C[C@H]1CN([C@@H](C)CO)C(=O)CCCn2nncc2CO[C@@H]1CN(C)C(=O)Cc1ccccc1	2	98	x	x	x
CC(=O)NC(Cc1ccccc1F)C(=O)NC1CCN(C(=O)NCc2ccccc2)CC1 (centres undefined)	-2	105	0	-2	x
Cc1nn(C)c(C)c1NC(=O)COc1ccc(Cl)cc1Br	14	x	0	-8	x
Cc1cccc(CN2CCc3c([nH]c4ccccc34)C2)c1	29	103	0	24	x
CC(C)c1ccc(NC(=O)Cn2c(=O)oc3cccnc32)cc1	9	111	0	-8	x
CCOc1ccccc1N(C(=O)c1snc(C(N)=O)c1N)C(C(=O)NCC1CCCO1)c1ccc2ncccc2c1 (centres undefined)	52*	94	0	-2	i
